Reference: PMC10150624 (Journal of Enzyme Inhibition and Medicinal Chemistry, 2023)

Key:
EGFR^L858R/T790M = EGFR^L858R/T790M (Homo sapiens, UniProt P00533, L858R/T790M); assay: EGFR kinase inhibition by ELISA, L858R/T790M; assay type: biochemical; details: EGFR^L858R/T790M versus EGFR^WT, kinase assay
A549 cells [1] = assay: AO/EB fluorescent staining, morphology of apoptotic cells; assay type: cell-based; details: A549 cells, 1, 5 or 10 μM, 48 h
In short: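 A549 cells seeded in 6-well plates at 3.6 × 10^5/mL and grown 24 h, then exposed to test compound for a further 48 h; untreated A549 cells served as control. Cells were stained for a few min with AO/EB dual fluorescent solution, then viewed and photographed by forward fluorescence microscopy for apoptotic morphology.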

A549 cells [2] = assay: Wound healing; assay type: cell-based; details: 5 or 10 μM, 0, 24 and 48 h
In short: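 Wound-healing format with A549 cells at 3.6 × 10^5/well, exposed to test compound and imaged at 0, 24 and 48 h. Cell migration into the wound was assessed by microscopy and photography.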

H1975 cells [3] = assay: Apoptosis by flow cytometry, Annexin V/PI double staining; assay type: cell-based; details: H1975, 10 μM, 48 h; total apoptotic cells (Q2 + Q3)
In short: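 H1975 cells in log growth seeded at 3 × 10^5/well, held 24 h at 37 °C, 5% CO2, then exposed to test compound at several concentrations for 48 h. Cells harvested by trypsin, PBS-washed, stained with Annexin V-APC for 30 min and then PI for 3 min at room temperature in the dark, diluted in saline and read at once by flow cytometry. Total apoptotic fraction taken as Q2 + Q3.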

H1975 cells [4] = assay: Cell cycle progression by flow cytometry; assay type: cell-based; details: 24 h
In short: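 H1975 cells seeded at 3 × 10^5/well and cultured 24 h, then treated with test compound (0.2, 1.0, 5 μM) for 24 h at 37 °C. Cells PBS-washed, fixed overnight in ice-cold 70% ethanol, washed again and stained with PI for 30 min at room temperature in the dark. DNA content analysed by flow cytometry to give the G2/M fraction against an untreated control.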

EGFR^L858R/T790M, sequence (P00533 25-1210 T790M/L858R): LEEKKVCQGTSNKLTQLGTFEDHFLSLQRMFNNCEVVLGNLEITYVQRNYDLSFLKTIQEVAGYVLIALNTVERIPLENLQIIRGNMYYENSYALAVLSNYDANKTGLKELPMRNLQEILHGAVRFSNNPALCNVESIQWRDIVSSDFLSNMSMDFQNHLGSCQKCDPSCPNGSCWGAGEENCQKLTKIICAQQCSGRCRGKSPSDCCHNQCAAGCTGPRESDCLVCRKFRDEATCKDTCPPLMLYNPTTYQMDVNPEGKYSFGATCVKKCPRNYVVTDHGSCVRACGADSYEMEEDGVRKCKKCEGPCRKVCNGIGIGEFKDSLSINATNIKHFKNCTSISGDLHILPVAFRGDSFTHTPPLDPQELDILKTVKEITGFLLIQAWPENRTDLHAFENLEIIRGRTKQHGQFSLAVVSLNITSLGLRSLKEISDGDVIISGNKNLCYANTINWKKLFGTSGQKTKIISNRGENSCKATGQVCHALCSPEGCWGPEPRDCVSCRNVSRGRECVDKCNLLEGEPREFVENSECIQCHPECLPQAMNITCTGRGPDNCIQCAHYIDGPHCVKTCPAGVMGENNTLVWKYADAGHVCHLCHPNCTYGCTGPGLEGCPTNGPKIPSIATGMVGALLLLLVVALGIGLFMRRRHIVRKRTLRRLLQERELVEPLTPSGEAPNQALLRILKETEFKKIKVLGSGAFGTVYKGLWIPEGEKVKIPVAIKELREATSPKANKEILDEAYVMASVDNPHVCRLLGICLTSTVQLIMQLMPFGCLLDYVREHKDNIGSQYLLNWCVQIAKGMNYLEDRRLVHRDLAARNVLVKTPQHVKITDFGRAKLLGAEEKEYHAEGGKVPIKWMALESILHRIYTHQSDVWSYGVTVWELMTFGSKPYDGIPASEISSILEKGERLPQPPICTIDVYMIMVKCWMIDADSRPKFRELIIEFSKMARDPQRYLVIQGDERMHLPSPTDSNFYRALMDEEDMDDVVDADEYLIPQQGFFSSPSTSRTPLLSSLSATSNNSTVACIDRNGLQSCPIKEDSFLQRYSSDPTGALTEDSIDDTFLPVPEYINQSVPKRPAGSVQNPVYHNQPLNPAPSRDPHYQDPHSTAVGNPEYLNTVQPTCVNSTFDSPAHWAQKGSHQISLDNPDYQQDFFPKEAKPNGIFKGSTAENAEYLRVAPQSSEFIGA

| selectivity for EGFR^WT (EGFR^L858R/T790M) | Compound | apoptosis induction, cell morphology (A549 cells [1]) | wound healing (A549 cells [2]) | apoptosis rate (H1975 cells [3]) [%] | percentage of G2/M-phase cells (H1975 cells [4]; H1975, 0.2 μM) [%] | percentage of G2/M-phase cells (H1975 cells [4]; H1975, 1.0 μM) [%] | percentage of G2/M-phase cells (H1975 cells [4]; H1975, 5 μM) [%] |
| --- | --- | --- | --- | --- | --- | --- | --- |
| more than 16 fold | C=C(Cl)C(=O)Nc1cc(Nc2nc(Nc3cnn(C)c3)c3sccc3n2)c(OC)cc1N(C)CCN(C)C [Compound B7, 2-chloro-N-(2-((2-(dimethylamino)ethyl)(methyl)amino)-4-methoxy-5-((4-((1-methyl-1H-pyrazol-4-yl)amino)thieno[3,2-d]pyrimidin-2-yl)amino)phenyl)acrylamide] | induce apoptosis in A549 cells in a concentration-dependent manner | wound healing was slower in the treated group than that in the blank control group |  |  |  |  |
| more than 76 fold | C=C(Cl)C(=O)Nc1cc(Nc2nc(N3CCc4sccc4C3)c3sccc3n2)c(OC)cc1N(C)CCN(C)C [Compound B1, 2-chloro-N-(5-((4–(6,7-dihydrothieno[3,2-c]pyridin-5(4H)-yl)thieno[3,2-d]pyrimidin-2-yl)amino)-2-((2-(dimethylamino)ethyl)(methyl)amino)-4-methoxyphenyl)acrylamide] | induce apoptosis in A549 cells in a concentration-dependent manner | wound healing was slower in the treated group than that in the blank control group | 22.1 | 24.41 | 27.68 | 31.47 |
